# Data taken from ChEMBL document CHEMBL1649306, “Arylimidamide DB766, a potential chemotherapeutic candidate for Chagas' disease treatment” (Antimicrob Agents Chemother, 2010).
# The source made the active and inactive calls. No cut-off for these calls is given here.
# Assays:
# Trypanosoma cruzi [1] = assay: Antitrypanosomal activity against Trypanosoma cruzi Y bloodstream forms infected in Swiss-Webster mouse assessed as reduction in parasite-induced weight loss in mouse at 50 mg/kg/day, ip administered 5 days postinfection for 10 consecutive days measured on day 120; assay type: functional, organism-based
# Procedure, shortened: (§1)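 Body weight of infected, treated mice followed from 0 to 120 dpi.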
# Trypanosoma cruzi [2] = assay: Antitrypanosomal activity against Trypanosoma cruzi RBVIII epimastigotes after 24 hrs by light microscopy; assay type: functional, organism-based
# Procedure, shortened: (§2)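 Epimastigotes from 5-day exponential cultures, 5 × 10^6 parasites/ml in LIT medium, incubated at 28°C up to 96 h with DB766 0 to 32 μM or Bz 0 to 250 μM. Counted daily in a Neubauer chamber. IC50 averaged from at least three determinations in duplicate.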
# Trypanosoma cruzi [3] = assay: Antitrypanosomal activity against Trypanosoma cruzi 855 epimastigotes after 24 hrs by light microscopy; assay type: functional, organism-based; details: Trypanosoma cruzi, 855, 24 h; procedure, shortened: as §2
# Trypanosoma cruzi [4] = assay: Antitrypanosomal activity against Trypanosoma cruzi Y bloodstream forms infected in Swiss-Webster mouse assessed as survival of mouse at 50 mg/kg/day, ip p administered 5 days postinfection for 10 consecutive days measured on day 120; assay type: functional, organism-based
# Procedure, shortened: (§3)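 Male Swiss mice infected i.p. with 10^4 Y strain bloodstream forms. Given 0.2 ml i.p. at 5 and 8 dpi, or daily for 10 days from 5 dpi; reference drug given by gavage. Parasitemia measured by the Pizzi-Brener method, cumulative mortality checked daily to 120 dpi, n ≥ 6 per group.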
# Trypanosoma cruzi [5] = assay: Antitrypanosomal activity against bloodstream forms of Trypanosoma cruzi Y after 24 hrs by light microscopy; assay type: functional, organism-based
# Procedure, shortened: (§4)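 Bloodstream trypomastigotes from infected Swiss mice at peak parasitemia, 5.0 × 10^6 cells/ml in RPMI 1640 with 5% FBS. Exposed at 37°C to serial dilutions from 0 to 32 μM. Motile live parasites counted by light microscopy in a Neubauer chamber, then IC50 calculated.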
# Trypanosoma cruzi [6] = assay: Antitrypanosomal activity against Trypanosoma cruzi MS1523 epimastigotes after 24 hrs by light microscopy; assay type: functional, organism-based; details: MS1523, 24 h; procedure, shortened: as §2
# Mus musculus [7] = assay: Cytotoxicity against Swiss-Webster mouse assessed as effect on creatine kinase at 100 mg/kg/day measured after 14 days postinfection; assay type: organism-based; details: in vivo, 336 h
# Trypanosoma cruzi [8] = assay: Antitrypanosomal activity against bloodstream forms of Trypanosoma cruzi CL after 24 hrs by light microscopy in presence of 50% mouse blood; assay type: functional, organism-based
# Procedure, shortened: (§5)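 Bloodstream trypomastigotes kept at 4°C for 24 h in freshly isolated 50% mouse blood with serial dilutions (up to 32 μM). Motile live parasites counted in a Neubauer chamber by light microscopy; IC50 calculated as concentration reducing parasite number by 50%.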
# Trypanosoma cruzi [9] = assay: Antitrypanosomal activity against Trypanosoma cruzi Y bloodstream forms infected in Swiss-Webster mouse assessed as survival of mouse at 25 mg/kg/day, ip administered 8 days postinfection measured on day 120; assay type: functional, organism-based; procedure, shortened: as §3
# Trypanosoma cruzi [10] = assay: Antitrypanosomal activity against Trypanosoma cruzi Y bloodstream forms infected in Swiss-Webster mouse assessed as survival rate of mouse at 100 mg/kg/day, ip administered 8 days postinfection measured on day 120; assay type: functional; details: route intraperitoneal
# Procedure, shortened: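 Every-other-day i.p. dosing (5 doses, each 48 h apart) of 100 mg/kg/day in male Swiss mice inoculated with 10^4 Y-strain bloodstream trypomastigotes, n ≥ 6 parasitemia-positive animals. Mortality recorded daily up to 120 dpi as cumulative percentage.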
# Trypanosoma cruzi [11] = assay: Antitrypanosomal activity against bloodstream forms of Trypanosoma cruzi Y after 2 hrs by light microscopy in presence of 96% mouse blood; assay type: functional, organism-based
# Procedure, shortened: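 Bloodstream trypomastigotes held at 4°C in freshly isolated mouse blood (96%) with serial dilutions up to 32 μM. Live motile parasites counted by light microscopy in a Neubauer chamber, giving an IC50 for each exposure time.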
# Trypanosoma cruzi [12] = assay: Antitrypanosomal activity against Trypanosoma cruzi Columbian bloodstream forms infected in C3H mouse assessed as reduction in parasite-induced weight loss at 50 mg/kg/day, ip administered 5 days postinfection for 10 consecutive days measured after 120 days; assay type: functional, organism-based; procedure, shortened: as §1
# Trypanosoma cruzi [13] = assay: Antitrypanosomal activity against Trypanosoma cruzi Y infected in Swiss-Webster mouse assessed as decrease in parasite-induced weight loss at 100 mg/kg/day, po administered 5 days post-infection for 10 consecutive days measured on day 120; assay type: functional, organism-based; procedure, shortened: as §1
# Mus musculus [14] = assay: Hepatotoxicity against Swiss-Webster mouse assessed as GPT at 100 mg/kg/day measured after 14 days postinfection; assay type: toxicity, organism-based; details: in vivo, 336 h
# Trypanosoma cruzi [15] = assay: Antitrypanosomal activity against Trypanosoma cruzi Y amastigotes infected in Swiss-Webster CM cells assessed as parasite DNA to host cell nucleus ratio at 10 ug/ml after 1 hr by fluorescence and transmission electron microscopy analysis; assay type: functional
# Trypanosoma cruzi [16] = assay: Antitrypanosomal activity against Trypanosoma cruzi Y infected in Swiss-Webster mouse assessed as decrease in parasite load at 100 mg/kg/day, ip administered 5 days post-infection for 10 consecutive days measured on day 120; assay type: functional; details: route intraperitoneal; procedure, shortened: as §3
# Trypanosoma cruzi [17] = assay: Antitrypanosomal activity against Trypanosoma cruzi 960 epimastigotes after 24 hrs by light microscopy; assay type: functional, organism-based; details: Trypanosoma cruzi, 960, 24 h; procedure, shortened: as §2
# Trypanosoma cruzi [18] = assay: Antitrypanosomal activity against bloodstream forms of Trypanosoma cruzi Y infected in Swiss mouse cardiomyocytes assessed as intracellular parasitemia at 10.6 uM after 72 hrs by Pizzi-Brener method; assay type: functional, organism-based
# Trypanosoma cruzi [19] = assay: Antitrypanosomal activity against Trypanosoma cruzi Columbian bloodstream forms infected in C3H mouse assessed as decrease in parasite load at 100 mg/kg/day, ip administered 5 days postinfection for 10 consecutive days measured after 31 days; assay type: functional; design: scale not given: the % may be the effect or the level left; details: route intraperitoneal
# Procedure, shortened: (§6)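 C3H/He mice infected i.p. with 10^3 or 5 × 10^3 Colombian strain bloodstream forms. Treated daily for 10 days with 0.1 ml i.p. or by gavage, reference drug given by gavage. Parasitemia measured by the Pizzi-Brener method; n ≥ 6 parasitemic mice per group.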
# Trypanosoma cruzi [20] = assay: Antitrypanosomal activity against Trypanosoma cruzi Y bloodstream forms after 2 hrs by light microscopy; assay type: functional, organism-based; procedure, shortened: as §4
# [21] = Cytotoxicity against Swiss-Webster mouse cardiomyocytes after 24 hrs by MTT assay; assay type: cell-based, Cardiomyocyte; details: read-out: LC50
# Procedure, shortened: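 Primary embryonic cardiomyocytes from Swiss mice, uninfected, incubated 24 h or 72 h at 37°C, 5% CO2, with 0 to 96 μM in DMEM. MTT read at 490 nm; LC50 taken as concentration reducing viability by 50%; at least three experiments in duplicate.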
# Trypanosoma cruzi [22] = assay: Antitrypanosomal activity against Trypanosoma cruzi Y epimastigotes after 24 hrs by light microscopy; assay type: functional, organism-based; procedure, shortened: as §2
# Trypanosoma cruzi [23] = assay: Antitrypanosomal activity against Trypanosoma cruzi Y bloodstream forms infected in Swiss-Webster mouse assessed as decrease in parasite load at 25 mg/kg/day, ip administered 8 days postinfection measured on day 2; assay type: functional; design: scale not given: the % may be the effect or the level left; details: route intraperitoneal; procedure, shortened: as §3
# Trypanosoma cruzi [24] = assay: Antitrypanosomal activity against bloodstream forms of Trypanosoma cruzi Columbian after 24 hrs by light microscopy in presence of 50% mouse blood; assay type: functional, organism-based; procedure, shortened: as §5
# Trypanosoma cruzi [25] = assay: Antitrypanosomal activity against Trypanosoma cruzi Columbian bloodstream forms infected in C3H mouse assessed as decrease in parasite load at 50 mg/kg/day, po administered 5 days postinfection for 10 consecutive days measured after 41 days; assay type: functional, organism-based; procedure, shortened: as §6
smiles,measurement,setting,value
CC(C)Oc1cc(NC(=N)c2ccccn2)ccc1-c1ccc(-c2ccc(NC(=N)c3ccccn3)cc2OC(C)C)o1,Activity,Trypanosoma cruzi [1],inactive
same,IC50,Trypanosoma cruzi [2],180 nM
same,IC90,Trypanosoma cruzi [2],440 nM
same,IC50,Trypanosoma cruzi [3],90 nM
same,IC90,Trypanosoma cruzi [3],330 nM
same,Activity,Trypanosoma cruzi [4],Active
same,IC50,Trypanosoma cruzi [5],110 nM
same,IC50,Trypanosoma cruzi [6],170 nM
same,IC90,Trypanosoma cruzi [6],410 nM
same,Activity,Mus musculus [7],Non-toxic
same,IC50,Trypanosoma cruzi [8],710 nM
same,Activity,Trypanosoma cruzi [9],Active
same,Activity,Trypanosoma cruzi [10],60%
same,IC50,Trypanosoma cruzi [11],560 nM
same,Activity,Trypanosoma cruzi [12],Active
same,Activity,Trypanosoma cruzi [13],inactive
same,Activity,Mus musculus [14],Non-toxic
same,Ratio,Trypanosoma cruzi [15],2.1
same,inhibition in vivo at 100 mg/kg/day,Trypanosoma cruzi [16],> 98%
same,IC50,Trypanosoma cruzi [17],90 nM
same,IC90,Trypanosoma cruzi [17],280 nM
same,IC50,Trypanosoma cruzi [18],25 nM
same,Activity,Trypanosoma cruzi [19],100%
same,IC50,Trypanosoma cruzi [20],1140 nM
same,CC50 at 24 h,[21],> 32000 nM
same,IC50,Trypanosoma cruzi [22],70 nM
same,IC90,Trypanosoma cruzi [22],220 nM
same,Activity,Trypanosoma cruzi [23],78%
same,IC50,Trypanosoma cruzi [24],1000 nM
same,Activity,Trypanosoma cruzi [25],Active
